Assay results reported in ChEMBL document CHEMBL1142105, “Bioactive metabolites from the Caribbean sponge Aka coralliphagum” (J Nat Prod, 2007).
Converted amounts (≈) assume the structure as drawn.

Legend:
[1] = tested on: Globisporangium debaryanum; experiment: Antimicrobial activity against Pythium debaryanum at 20 ug by agar diffusion test; type: functional; conditions: read-out: IZ
Procedure, shortened: (§1)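 Fungal spores were rinsed from well-grown Petri dishes with 10 mL sterile water, and 1 mL of the suspension was mixed into 100 mL molten agar. Disks (6 mm) with 20 µg compound (20 µL, 1 mg/mL in methanol) were placed on the agar. Plates were incubated at 30 °C, and zone diameter (mm) was scored after 1 and 2 days.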

Pseudomonas aeruginosa = experiment: Antimicrobial activity against Pseudomonas aeruginosa at 20 ug by agar diffusion test; type: functional; conditions: read-out: IZ
Procedure, shortened: (§2)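 Agar diffusion on 6 mm paper disks loaded with 20 µL of a 1 mg/mL methanol solution (20 µg). Bacteria from the HZI collection were grown on standard media and seeded into agar medium at a final OD of 0.01. Plates were incubated at 30 °C, and inhibition zone diameter (mm) was read after 1 and 2 days.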

[2] = DPPH radical scavenging activity at 40 umol/L relative to control; type: functional
Procedure, shortened: (§3)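 Samples in EtOH (1000 µL at 200 or 40 µM) were mixed with 250 µL of 1 mM DPPH stock and 750 µL EtOH, then held at RT in the dark for 30 min. Absorbance was read at 517 nm. Scavenging % = 100 − (A sample × 100/A control).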

L929 = experiment: Cytotoxicity against mouse L929 cells by MTT assay; type: cell-based
Procedure, shortened: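 L929 mouse fibroblasts (DSMZ) were grown in high-glucose DME with 10% fetal calf serum at 37 °C and 10% CO2. Cell suspension (120 µL at 50 000/mL) was added to 60 µL of serial compound dilutions in microtiter plates. Growth was determined by MTT after 5 days, with concentrations expressed in µg/mL.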

[3] = DPPH radical scavenging activity at 200 umol/L relative to control; type: functional; procedure, shortened: as §3
Micrococcus luteus = experiment: Antimicrobial activity against Micrococcus luteus at 20 ug by agar diffusion test; type: functional; conditions: read-out: IZ; procedure, shortened: as §2
Candida albicans = experiment: Antimicrobial activity against Candida albicans at 20 ug by agar diffusion test; type: functional; conditions: read-out: IZ
Procedure, shortened: (§4)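 Yeasts from the HZI collection were seeded into agar medium at a final OD of 0.1. Paper disks (6 mm) carried 20 µg of compound, applied as 20 µL of 1 mg/mL in MeOH. Plates were kept at 30 °C, and inhibition zone diameters (mm) were measured at days 1 and 2.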

Aspergillus fumigatus = experiment: Antimicrobial activity against Aspergillus fumigatus at 20 ug by agar diffusion test; type: functional; conditions: read-out: IZ; procedure, shortened: as §1
Saccharomyces cerevisiae = experiment: Antimicrobial activity against Saccharomyces cerevisiae at 20 ug by agar diffusion test; type: functional; conditions: read-out: IZ; procedure, shortened: as §4
Escherichia coli = experiment: Antimicrobial activity against Escherichia coli tolC at 20 ug by agar diffusion test; type: functional; conditions: read-out: IZ; procedure, shortened: as §2
Klebsiella pneumoniae = experiment: Antimicrobial activity against Klebsiella pneumoniae at 20 ug by agar diffusion test; type: functional; conditions: read-out: IZ; procedure, shortened: as §2
Mycolicibacterium phlei = experiment: Antimicrobial activity against Mycobacterium phlei at 20 ug by agar diffusion test; type: functional; conditions: read-out: IZ; procedure, shortened: as §2
Botrytis cinerea = experiment: Antimicrobial activity against Botrytis cinerea at 20 ug by agar diffusion test; type: functional; conditions: read-out: IZ; procedure, shortened: as §1
Wickerhamomyces anomalus = experiment: Antimicrobial activity against Hansenula anomala at 20 ug by agar diffusion test; type: functional; conditions: read-out: IZ; procedure, shortened: as §4
Staphylococcus aureus = experiment: Antimicrobial activity against Staphylococcus aureus at 20 ug by agar diffusion test; type: functional; conditions: read-out: IZ; procedure, shortened: as §2

Structure (SMILES)	zone of inhibition at 20 µg/disc [1] [mm]	zone of inhibition at 20 µg/disc (Pseudomonas aeruginosa) [mm]	Activity [2] [%]	Activity (L929) [µg/mL]	Activity [3] [%]	zone of inhibition at 20 µg/disc (Micrococcus luteus) [mm]	zone of inhibition at 20 µg/disc (Candida albicans) [mm]	zone of inhibition at 20 µg/disc (Aspergillus fumigatus) [mm]	zone of inhibition at 20 µg/disc (Saccharomyces cerevisiae) [mm]	zone of inhibition at 20 µg/disc (Escherichia coli) [mm]	zone of inhibition at 20 µg/disc (Klebsiella pneumoniae) [mm]	zone of inhibition at 20 µg/disc (Mycolicibacterium phlei) [mm]	zone of inhibition at 20 µg/disc (Botrytis cinerea) [mm]	zone of inhibition at 20 µg/disc (Wickerhamomyces anomalus) [mm]	zone of inhibition at 20 µg/disc (Staphylococcus aureus) [mm]	IC50 (L929) [µg/mL]
C=C1CCCC2[C@](C)(Cc3cc(C=O)cc(O)c3OS(=O)(=O)O)[C@@H](C)CC[C@]12C (some centres undefined) [SIPHONODICTYAL G]	0	0	5.9	10	32.2	0	0	0	0	0	0	0	0	0	0	
O=C1O[C@H]([C@@H](O)CO)C(O)=C1O			27		95.3											
C[C@H]1CCC2C(C)(C)CCC[C@]2(C)/C1=C/c1cc(O)c(O)c(C=O)c1O (some centres undefined) [SIPHONODICTYAL B]				0.2				15	0	9					12	
C[C@H]1CCC2C(C)(C)CCC[C@]2(C)/C1=C/c1cc(O)c(O)c(/C=N/CCS(=O)(=O)O)c1OS(=O)(=O)O (some centres undefined) [SIPHONODICTYAL B1]	0	0	23.5	10	80.8	0	0	0	0	0	0	0	13	0	12	
C[C@H]1CCC2C(C)(C)CCC[C@]2(C)/C1=C/c1cc(O)c(O)c(C=O)c1OS(=O)(=O)O (some centres undefined) [SIPHONODICTYAL B2]	0	0	25.3		88.8	0	0	0	0	0	0	0	15		13	6 (≈ 13.7 µM)
C=C1CCCC2[C@](C)(Cc3cc(CO)cc(O)c3OS(=O)(=O)O)[C@@H](C)CC[C@]12C (some centres undefined) [SIPHONODICTYOL G]	0	0	2.6	> 40	39.8	0	0	0	0	0	0	0	15	0	0	
C[C@H]1CCC2C(C)(C)CCC[C@]2(C)/C1=C/c1cc(OS(=O)(=O)O)c(O)c(C=O)c1OS(=O)(=O)O (some centres undefined) [SIPHONODICTYAL B3]	0	0		> 40		0	0	0	0	0	0	0	0	0	0	
